Test results published in ChEMBL document CHEMBL4689842, “EUbOPEN Chemogenomics Library wave 1” (2021).
“And” between values parts separate entries of the source, which are not always exact repeats. Equal values may be shown once.

System: HEK-293T
Assay: Multiplex assay against HEK293T;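 as to Population Tubulin-Different-Phenotype (%): share of the cells with healthy nuclei that show this phenotype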
Type: toxicity, cell-based
Conditions: human
Outline: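 Live cells were stained at seeding with Hoechst33342, BioTracker Green Microtubule Cytoskeleton Dye, MitoTracker Red and Annexin V Alexa Fluor 680. Following compound addition, they were imaged on a CQ1 microscope at 37°C and 5% CO2 and gated by CellPathfinder machine learning into Hoechst high-intensity objects or normal cells, with normal cells split into healthy, pyknosed or fragmented nuclei and pyknosed cells into mitotic or apoptotic. Tubulin, mitochondrial-mass and membrane-permeability phenotypes are per cents of healthy-nucleus cells.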

[1] = 12 h, 1 µM, compound concentration 1 uM, replicate 1
[2] = 12 h, 1 µM, compound concentration 1 uM, replicate 2
[3] = 12 h, 10 µM, compound concentration 10 uM, replicate 1
[4] = 12 h, 10 µM, compound concentration 10 uM, replicate 2
[5] = 24 h, 1 µM, compound concentration 1 uM, replicate 1
[6] = 24 h, 1 µM, compound concentration 1 uM, replicate 2
[7] = 24 h, 10 µM, compound concentration 10 uM, replicate 1
[8] = 24 h, 10 µM, compound concentration 10 uM, replicate 2
[9] = 48 h, 1 µM, compound concentration 1 uM, replicate 1
[10] = 48 h, 1 µM, compound concentration 1 uM, replicate 2
[11] = 48 h, 10 µM, compound concentration 10 uM, replicate 1
[12] = 48 h, 10 µM, compound concentration 10 uM, replicate 2

Compound: Cl.N#Cc1ccc2[nH]cc(CCCCN3CCN(c4ccc5oc(C(N)=O)cc5c4)CC3)c2c1 [VILAZODONE HYDROCHLORIDE]
- Population Apoptotic (%) [1]: 53%
- Population Healthy Nuclei (%) [1]: 49%
- Population Hoechst High Intensity Objects (%) [1]: 9%
- Population Membrane Permeable-Phenotype (%) [1]: 1%
- Population Mitochondria Different-Phenotype (%) [1]: 93%
- Population Mitotic Cells (%) [1]: 46%
- Population Normal (%) [1]: 90%
- Population Pyknosed Nuclei (%) [1]: 44%
- Population Tubulin-Different-Phenotype (%) [1]: 78%
- Total Cell Count [1]: 364
- Population Apoptotic (%) [2]: 20%
- Population Fragmented Nuclei (%) [2]: 6%
- Population Healthy Nuclei (%) [2]: 32%
- Population Hoechst High Intensity Objects (%) [2]: 3%
- Population Membrane Permeable-Phenotype (%) [2]: 6%
- Population Mitochondria Different-Phenotype (%) [2]: 67%
- Population Mitotic Cells (%) [2]: 79%
- Population Normal (%) [2]: 96%
- Population Pyknosed Nuclei (%) [2]: 61%
- Population Tubulin-Different-Phenotype (%) [2]: 69%
- Total Cell Count [2]: 138
- Population Apoptotic (%) [3]: 93%
- Population Healthy Nuclei (%) [3]: 8%
- Population Hoechst High Intensity Objects (%) [3]: 25%
- Population Membrane Permeable-Phenotype (%) [3]: 0%
- Population Mitochondria Different-Phenotype (%) [3]: 100%
- Population Mitotic Cells (%) [3]: 6%
- Population Normal (%) [3]: 74%
- Population Pyknosed Nuclei (%) [3]: 78%
- Population Tubulin-Different-Phenotype (%) [3]: 92%
- Total Cell Count [3]: 198
- Population Apoptotic (%) [4]: 82%
- Population Fragmented Nuclei (%) [4]: 12%
- Population Healthy Nuclei (%) [4]: 16%
- Population Hoechst High Intensity Objects (%) [4]: 23%
- Population Membrane Permeable-Phenotype (%) [4]: 23%
- Population Mitochondria Different-Phenotype (%) [4]: 84%
- Population Mitotic Cells (%) [4]: 17%
- Population Normal (%) [4]: 76%
- Population Pyknosed Nuclei (%) [4]: 70%
- Population Tubulin-Different-Phenotype (%) [4]: 96%
- Total Cell Count [4]: 199
- Population Apoptotic (%) [5]: 52%
- Population Fragmented Nuclei (%) [5]: 6%
- Population Healthy Nuclei (%) [5]: 58%
- Population Hoechst High Intensity Objects (%) [5]: 6%
- Population Membrane Permeable-Phenotype (%) [5]: 3%
- Population Mitochondria Different-Phenotype (%) [5]: 87%
- Population Mitotic Cells (%) [5]: 47%
- Population Normal (%) [5]: 93%
- Population Pyknosed Nuclei (%) [5]: 34%
- Population Tubulin-Different-Phenotype (%) [5]: 71%
- Total Cell Count [5]: 412
- Population Apoptotic (%) [6]: 32%
- Population Fragmented Nuclei (%) [6]: 5%
- Population Healthy Nuclei (%) [6]: 43%
- Population Hoechst High Intensity Objects (%) [6]: 5%
- Population Membrane Permeable-Phenotype (%) [6]: 2%
- Population Mitochondria Different-Phenotype (%) [6]: 60%
- Population Mitotic Cells (%) [6]: 67%
- Population Normal (%) [6]: 94%
- Population Pyknosed Nuclei (%) [6]: 50%
- Population Tubulin-Different-Phenotype (%) [6]: 58%
- Total Cell Count [6]: 165
- Population Apoptotic (%) [7]: 98%
- Population Fragmented Nuclei (%) [7]: 19%
- Population Healthy Nuclei (%) [7]: 5%
- Population Hoechst High Intensity Objects (%) [7]: 21%
- Population Membrane Permeable-Phenotype (%) [7]: 0%
- Population Mitochondria Different-Phenotype (%) [7]: 100%
- Population Mitotic Cells (%) [7]: 1%
- Population Normal (%) [7]: 78%
- Population Pyknosed Nuclei (%) [7]: 74%
- Population Tubulin-Different-Phenotype (%) [7]: 100%
- Total Cell Count [7]: 215
- Population Apoptotic (%) [8]: 92%
- Population Fragmented Nuclei (%) [8]: 10%
- Population Healthy Nuclei (%) [8]: 12%
- Population Hoechst High Intensity Objects (%) [8]: 25%
- Population Membrane Permeable-Phenotype (%) [8]: 11%
- Population Mitochondria Different-Phenotype (%) [8]: 94%
- Population Mitotic Cells (%) [8]: 7%
- Population Normal (%) [8]: 74%
- Population Pyknosed Nuclei (%) [8]: 76%
- Population Tubulin-Different-Phenotype (%) [8]: 94%
- Total Cell Count [8]: 186
- Population Apoptotic (%) [9]: 32%
- Population Healthy Nuclei (%) [9]: 75%
- Population Hoechst High Intensity Objects (%) [9]: 7%
- Population Membrane Permeable-Phenotype (%) [9]: 2%
- Population Mitochondria Different-Phenotype (%) [9]: 51%
- Population Mitotic Cells (%) [9]: 67%
- Population Normal (%) [9]: 92%
- Population Pyknosed Nuclei (%) [9]: 15%
- Population Tubulin-Different-Phenotype (%) [9]: 57%
- Total Cell Count [9]: 639
- Population Apoptotic (%) [10]: 33%
- Population Fragmented Nuclei (%) [10]: 9%
- Population Healthy Nuclei (%) [10]: 68%
- Population Hoechst High Intensity Objects (%) [10]: 4%
- Population Membrane Permeable-Phenotype (%) [10]: 6%
- Population Mitochondria Different-Phenotype (%) [10]: 32%
- Population Mitotic Cells (%) [10]: 66%
- Population Normal (%) [10]: 95%
- Population Pyknosed Nuclei (%) [10]: 22%
- Population Tubulin-Different-Phenotype (%) [10]: 51%
- Total Cell Count [10]: 263
- Population Apoptotic (%) [11]: 94%
- Population Fragmented Nuclei (%) [11]: 27%
- Population Healthy Nuclei (%) [11]: 0%
- Population Hoechst High Intensity Objects (%) [11]: 16%
- Population Membrane Permeable-Phenotype (%) [11]: 0%
- Population Mitochondria Different-Phenotype (%) [11]: 100%
- Population Mitotic Cells (%) [11]: 5%
- Population Normal (%) [11]: 83%
- Population Pyknosed Nuclei (%) [11]: 72%
- Population Tubulin-Different-Phenotype (%) [11]: 0%
- Total Cell Count [11]: 248
- Population Apoptotic (%) [12]: 95%
- Population Fragmented Nuclei (%) [12]: 13%
- Population Healthy Nuclei (%) [12]: 12%
- Population Hoechst High Intensity Objects (%) [12]: 30%
- Population Membrane Permeable-Phenotype (%) [12]: 17%
- Population Mitochondria Different-Phenotype (%) [12]: 88%
- Population Mitotic Cells (%) [12]: 4%
- Population Normal (%) [12]: 69%
- Population Pyknosed Nuclei (%) [12]: 73%
- Population Tubulin-Different-Phenotype (%) [12]: 94%
- Total Cell Count [12]: 191

Compound: Cc1sc2c(c1C)C(c1ccc(Cl)cc1)=N[C@@H](CC(=O)OC(C)(C)C)c1nnc(C)n1-2
- Population Apoptotic (%) [3]: 16% and 17%
- Population Fragmented Nuclei (%) [3]: 19% and 13%
- Population Healthy Nuclei (%) [3]: 65% and 71%
- Population Hoechst High Intensity Objects (%) [3]: 14% and 8%
- Population Membrane Permeable-Phenotype (%) [3]: 3%
- Population Mitochondria Different-Phenotype (%) [3]: 6% and 5%
- Population Mitotic Cells (%) [3]: 83% and 82%
- Population Normal (%) [3]: 85% and 91%
- Population Pyknosed Nuclei (%) [3]: 15%
- Population Tubulin-Different-Phenotype (%) [3]: 2%
- Total Cell Count [3]: 561 and 772
- Population Apoptotic (%) [4]: 6% and 3%
- Population Fragmented Nuclei (%) [4]: 14% and 12%
- Population Healthy Nuclei (%) [4]: 79%
- Population Hoechst High Intensity Objects (%) [4]: 3% and 4%
- Population Membrane Permeable-Phenotype (%) [4]: 0%
- Population Mitochondria Different-Phenotype (%) [4]: 10% and 11%
- Population Mitotic Cells (%) [4]: 93% and 96%
- Population Normal (%) [4]: 96% and 95%
- Population Pyknosed Nuclei (%) [4]: 5% and 7%
- Population Tubulin-Different-Phenotype (%) [4]: 0%
- Total Cell Count [4]: 1959 and 1675
- Population Apoptotic (%) [7]: 16% and 12%
- Population Fragmented Nuclei (%) [7]: 17% and 9%
- Population Healthy Nuclei (%) [7]: 70% and 80%
- Population Hoechst High Intensity Objects (%) [7]: 11% and 10%
- Population Membrane Permeable-Phenotype (%) [7]: 1%
- Population Mitochondria Different-Phenotype (%) [7]: 7% and 3%
- Population Mitotic Cells (%) [7]: 84% and 87%
- Population Normal (%) [7]: 88% and 89%
- Population Pyknosed Nuclei (%) [7]: 11% and 10%
- Population Tubulin-Different-Phenotype (%) [7]: 2% and 1%
- Total Cell Count [7]: 472 and 770
- Population Apoptotic (%) [8]: 5%
- Population Fragmented Nuclei (%) [8]: 19% and 20%
- Population Healthy Nuclei (%) [8]: 76% and 75%
- Population Hoechst High Intensity Objects (%) [8]: 5%
- Population Membrane Permeable-Phenotype (%) [8]: 0%
- Population Mitochondria Different-Phenotype (%) [8]: 5%
- Population Mitotic Cells (%) [8]: 94%
- Population Normal (%) [8]: 94%
- Population Pyknosed Nuclei (%) [8]: 4% and 3%
- Population Tubulin-Different-Phenotype (%) [8]: 0%
- Total Cell Count [8]: 1813 and 2044
